Measurements taken from ChEMBL document CHEMBL3217512, “Indole/triazole conjugates are selective inhibitors and inducers of bacterial biofilms” (Medchemcomm, 2013).
pIC50: −log10 of the molar value.

Columns and labels:
Staphylococcus aureus [1] = assay: Antimicrobial activity against Staphylococcus aureus 29213 assessed as effect on planktonic growth at IC50 after 2 to 24 hrs by colony count method; type: organism-based; details: in vivo
Staphylococcus aureus [2] = assay: Antimicrobial activity against methicillin-resistant Staphylococcus aureus BAA 44 assessed as effect on planktonic growth at IC50 after 2 to 24 hrs; type: organism-based; details: in vivo
Staphylococcus aureus [3] = assay: Induction of biofilm formation in methicillin-resistant Staphylococcus aureus BAA 44 at 50 uM after 24 hrs by crystal violet staining-based assay relative to control; type: functional
Method in brief: (§1)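 Static biofilm development in MRSA, read out by crystal violet staining against an untreated control. Initial screen at 150 μM. Inhibitors then went to dose-response, with IC50 taken as the concentration giving 50% inhibition of biofilm growth. Induction was judged at 50 μM: under 50% induction counted as "inducer", over 50% as "strong inducer".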

Acinetobacter baumannii [4] = assay: Antimicrobial activity against Acinetobacter baumannii 19606 assessed as effect on planktonic growth at IC50 after 2 to 24 hrs; design: species or system ATCC 19606
Escherichia coli [5] = assay: Antimicrobial activity against Escherichia coli K-12 ER2718 assessed as effect on planktonic growth at IC50 after 2 to 24 hrs by colony count method; type: organism-based
Acinetobacter baumannii [6] = assay: Antimicrobial activity against Acinetobacter baumannii 19606 assessed as effect on planktonic growth at IC50 after 2 to 24 hrs by colony count method; design: species or system ATCC 19606
Staphylococcus aureus [7] = assay: Antimicrobial activity against methicillin-resistant Staphylococcus aureus BAA 44 assessed as effect on planktonic growth at 50 uM after 2 to 24 hrs; type: organism-based
Method in brief: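 Growth-curve analysis of planktonic MRSA in the presence of each biofilm inducer at 50 μM, to check for toxicity.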

Staphylococcus aureus [8] = assay: Inhibition of biofilm formation in Staphylococcus aureus 29213 at 150 uM after 24 hrs by crystal violet staining-based assay relative to control; type: functional; details: Staphylococcus aureus, 29213, 24 h
Staphylococcus aureus [9] = assay: Antimicrobial activity against methicillin-resistant Staphylococcus aureus BAA 44 assessed as effect on planktonic growth at PC50 after 2 to 24 hrs; type: organism-based; details: in vivo
Staphylococcus aureus [10] = assay: Antimicrobial activity against methicillin-resistant Staphylococcus aureus BAA 44 assessed as effect on planktonic growth at PC25 after 2 to 24 hrs by colony count method; type: organism-based; details: in vivo
Staphylococcus aureus [11] = assay: Antimicrobial activity against methicillin-resistant Staphylococcus aureus BAA 44 assessed as effect on planktonic growth at PC75 after 2 to 24 hrs; type: organism-based; details: in vivo
Staphylococcus aureus [12] = assay: Antimicrobial activity against Staphylococcus aureus 29213 assessed as effect on planktonic growth at IC50 after 2 to 24 hrs; type: organism-based; details: in vivo
Staphylococcus aureus [13] = assay: Antimicrobial activity against methicillin-resistant Staphylococcus aureus BAA 44 assessed as effect on planktonic growth at PC25 after 2 to 24 hrs; type: organism-based; details: in vivo
Staphylococcus aureus [14] = assay: Antimicrobial activity against methicillin-resistant Staphylococcus aureus BAA 44 assessed as effect on planktonic growth at PC75 after 2 to 24 hrs by colony count method; type: organism-based; details: in vivo
Escherichia coli [15] = assay: Inhibition of biofilm formation in Escherichia coli K-12 ER2718 at 150 uM after 24 hrs by crystal violet staining-based assay relative to control; type: functional; details: K-12 ER2718, 24 h
Escherichia coli [16] = assay: Antimicrobial activity against Escherichia coli K-12 ER2718 assessed as effect on planktonic growth at IC50 after 2 to 24 hrs; type: organism-based
Staphylococcus aureus [17] = assay: Antimicrobial activity against methicillin-resistant Staphylococcus aureus BAA 44 assessed as effect on planktonic growth at IC50 after 2 to 24 hrs by colony count method; type: organism-based; details: in vivo
Staphylococcus aureus [18] = assay: Antimicrobial activity against methicillin-resistant Staphylococcus aureus BAA 44 assessed as effect on planktonic growth at PC50 after 2 to 24 hrs by colony count method; type: organism-based; details: in vivo
Acinetobacter baumannii [19] = assay: Inhibition of biofilm formation in Acinetobacter baumannii 19606 at 150 uM after 24 hrs by crystal violet staining-based assay relative to control; type: functional; details: ATCC 19606 = CIP 70.34 = JCM 6841, 24 h
Escherichia coli [20] = assay: Induction of biofilm formation in Escherichia coli K-12 ER2718 at 50 uM after 24 hrs by crystal violet staining-based assay relative to control; type: functional
Method in brief: (§2)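 Static biofilm assay with compounds at 50 μM and crystal violet read-out, relative to an untreated control. Compounds increasing biofilm by less than 50% were called inducers, and by more than 50% strong inducers.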

Escherichia coli [21] = assay: Induction of biofilm formation in Escherichia coli K-12 ER2718 assessed as concentration required for 75% promotion of biofilm formation after 24 hrs by crystal violet staining-based assay; type: functional
Method in brief: (§3)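 For strong inducers of E. coli biofilm, dose-response curves were run in the static crystal violet assay. PC25, PC50 and PC75 are the concentrations promoting biofilm formation by 25%, 50% and 75%.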

Escherichia coli [22] = assay: Antimicrobial activity against Escherichia coli K-12 ER2718 assessed as effect on planktonic growth at 50 uM after 2 to 24 hrs; type: organism-based
Method in brief: (§4)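 Growth curve analysis of planktonic bacteria with each biofilm inducer at 50 μM, used to assess toxicity.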

Escherichia coli [23] = assay: Induction of biofilm formation in Escherichia coli K-12 ER2718 assessed as concentration required for 50% promotion of biofilm formation after 24 hrs by crystal violet staining-based assay; type: functional; method in brief: as §3
Escherichia coli [24] = assay: Antimicrobial activity against Escherichia coli K-12 ER2718 assessed as effect on planktonic growth at PC75 after 2 to 24 hrs; type: organism-based; details: in vivo
Escherichia coli [25] = assay: Antimicrobial activity against Escherichia coli K-12 ER2718 assessed as effect on planktonic growth at PC75 after 2 to 24 hrs by colony count method; type: organism-based; details: in vivo
Acinetobacter baumannii [26] = assay: Antimicrobial activity against Acinetobacter baumannii 19606 assessed as effect on planktonic growth at PC25 after 2 to 24 hrs; design: species or system ATCC 19606
Acinetobacter baumannii [27] = assay: Antimicrobial activity against Acinetobacter baumannii 19606 assessed as effect on planktonic growth at 50 uM after 2 to 24 hrs; design: species or system ATCC 19606; method in brief: as §4
Acinetobacter baumannii [28] = assay: Antimicrobial activity against Acinetobacter baumannii 19606 assessed as effect on planktonic growth at PC75 after 2 to 24 hrs by colony count method; design: species or system ATCC 19606
Acinetobacter baumannii [29] = assay: Induction of biofilm formation in Acinetobacter baumannii 19606 at 50 uM after 24 hrs by crystal violet staining-based assay relative to control; type: functional, ATCC 19606 = CIP 70.34 = JCM 6841; method in brief: as §2
Acinetobacter baumannii [30] = assay: Antimicrobial activity against Acinetobacter baumannii 19606 assessed as effect on planktonic growth at PC50 after 2 to 24 hrs by colony count method; design: species or system ATCC 19606
Escherichia coli [31] = assay: Antimicrobial activity against Escherichia coli K-12 ER2718 assessed as effect on planktonic growth at PC25 after 2 to 24 hrs by colony count method; type: organism-based
Escherichia coli [32] = assay: Antimicrobial activity against Escherichia coli K-12 ER2718 assessed as effect on planktonic growth at PC50 after 2 to 24 hrs by colony count method; type: organism-based; details: in vivo
Acinetobacter baumannii [33] = assay: Antimicrobial activity against Acinetobacter baumannii 19606 assessed as effect on planktonic growth at PC25 after 2 to 24 hrs by colony count method; design: species or system ATCC 19606
Staphylococcus aureus [34] = assay: Inhibition of biofilm formation in methicillin-resistant Staphylococcus aureus BAA 44 at 150 uM after 24 hrs by crystal violet staining-based assay relative to control; type: functional; details: BAA 44, 24 h; method in brief: as §1
Escherichia coli [35] = assay: Antimicrobial activity against Escherichia coli K-12 ER2718 assessed as effect on planktonic growth at PC50 after 2 to 24 hrs; type: organism-based
Escherichia coli [36] = assay: Induction of biofilm formation in Escherichia coli K-12 ER2718 assessed as concentration required for 25% promotion of biofilm formation after 24 hrs by crystal violet staining-based assay; type: functional; method in brief: as §3
Staphylococcus aureus [37] = assay: Inhibition of biofilm formation in Staphylococcus aureus 29213 after 24 hrs by crystal violet staining-based assay; type: functional, organism-based; details: Staphylococcus aureus, 29213, 24 h
Method in brief: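 Compounds active in the 150 μM screen were taken into dose-response studies under static conditions with a crystal violet read-out. IC50 is the concentration that inhibits 50% of biofilm growth relative to an untreated control.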

Escherichia coli [38] = assay: Antimicrobial activity against Escherichia coli K-12 ER2718 assessed as effect on planktonic growth at PC25 after 2 to 24 hrs; type: organism-based
Acinetobacter baumannii [39] = assay: Antimicrobial activity against Acinetobacter baumannii 19606 assessed as effect on planktonic growth at PC75 after 2 to 24 hrs; design: species or system ATCC 19606
Acinetobacter baumannii [40] = assay: Antimicrobial activity against Acinetobacter baumannii 19606 assessed as effect on planktonic growth at PC50 after 2 to 24 hrs; design: species or system ATCC 19606
Staphylococcus aureus [41] = assay: Antimicrobial activity against Staphylococcus aureus 29213 assessed as effect on planktonic growth at PC50 after 2 to 24 hrs by colony count method; type: organism-based; details: in vivo
Staphylococcus aureus [42] = assay: Antimicrobial activity against Staphylococcus aureus 29213 assessed as effect on planktonic growth at PC50 after 2 to 24 hrs; type: organism-based; details: in vivo
Staphylococcus aureus [43] = assay: Antimicrobial activity against Staphylococcus aureus 29213 assessed as effect on planktonic growth at PC75 after 2 to 24 hrs by colony count method; type: organism-based; details: in vivo
Staphylococcus aureus [44] = assay: Antimicrobial activity against Staphylococcus aureus 29213 assessed as effect on planktonic growth at 50 uM after 2 to 24 hrs; type: organism-based; method in brief: as §4
Staphylococcus aureus [45] = assay: Antimicrobial activity against Staphylococcus aureus 29213 assessed as effect on planktonic growth at PC25 after 2 to 24 hrs; type: organism-based; details: in vivo
Staphylococcus aureus [46] = assay: Induction of biofilm formation in Staphylococcus aureus 29213 at 50 uM after 24 hrs by crystal violet staining-based assay relative to control; type: functional; method in brief: as §2
Staphylococcus aureus [47] = assay: Antimicrobial activity against Staphylococcus aureus 29213 assessed as effect on planktonic growth at PC75 after 2 to 24 hrs; type: organism-based; details: in vivo
Staphylococcus aureus [48] = assay: Antimicrobial activity against Staphylococcus aureus 29213 assessed as effect on planktonic growth at PC25 after 2 to 24 hrs by colony count method; type: organism-based; details: in vivo

Row | SMILES | Activity (Staphylococcus aureus [1]) | Activity (Staphylococcus aureus [2]) | Activity (Staphylococcus aureus [3]) | Activity (Acinetobacter baumannii [4]) | Activity (Escherichia coli [5]) | Activity (Acinetobacter baumannii [6]) | Activity (Staphylococcus aureus [7]) | Activity (Staphylococcus aureus [9]) | Activity (Staphylococcus aureus [10]) | Activity (Staphylococcus aureus [11]) | Activity (Staphylococcus aureus [12]) | Activity (Staphylococcus aureus [13]) | Activity (Staphylococcus aureus [14]) | Activity (Escherichia coli [16]) | Activity (Staphylococcus aureus [17]) | Activity (Staphylococcus aureus [18]) | Activity (Escherichia coli [20]) | Activity (Escherichia coli [22]) | Activity (Escherichia coli [24]) | Activity (Escherichia coli [25]) | also measured
1 | CCCCCCNC(=O)Cn1cc(Cc2c(Br)[nH]c3ccccc23)nn1 | Non-toxic | Non-toxic | <50% | Non-toxic | Non-toxic | Non-toxic | Non-toxic | Non-toxic | Non-toxic | Non-toxic | Non-toxic | Non-toxic | Non-toxic | Non-toxic | Non-toxic | Non-toxic |  |  |  |  | inhibition at 150 µM (Staphylococcus aureus [8]): < 5%; inhibition at 150 µM (Escherichia coli [15]): < 5%; inhibition at 150 µM (Acinetobacter baumannii [19]): 17%
2 | CCCCCCCc1ccc(C(=O)NCCn2cc(Cc3csc4ccccc34)nn2)cc1 | Non-toxic | Non-toxic |  | Non-toxic | Non-toxic | Non-toxic |  |  |  |  | Non-toxic |  |  | Non-toxic | Non-toxic |  | >50% | Non-toxic | Non-toxic | Non-toxic | Activity (Escherichia coli [21]): 93.8 µM; Activity (Escherichia coli [23]): 56.3 µM; Activity (Acinetobacter baumannii [26]): Non-toxic; Activity (Acinetobacter baumannii [27]): Non-toxic; Activity (Acinetobacter baumannii [28]): Non-toxic; Activity (Acinetobacter baumannii [29]): <50%; Activity (Acinetobacter baumannii [30]): Non-toxic; Activity (Escherichia coli [31]): Non-toxic; Activity (Escherichia coli [32]): Non-toxic; Activity (Acinetobacter baumannii [33]): Non-toxic; inhibition at 150 µM (Staphylococcus aureus [34]): < 5%; Activity (Escherichia coli [35]): Non-toxic; Activity (Escherichia coli [36]): 22.2 µM; pIC50 (Staphylococcus aureus [37]): 4.08; Activity (Escherichia coli [38]): Non-toxic; Activity (Acinetobacter baumannii [39]): Non-toxic; Activity (Acinetobacter baumannii [40]): Non-toxic
3 | CCCCCCCc1ccc(C(=O)NCCn2cc(Cc3c(Br)[nH]c4ccccc34)nn2)cc1 | Non-toxic | Non-toxic | >50% | Non-toxic | Non-toxic | Non-toxic | Non-toxic | Non-toxic | Non-toxic | Non-toxic | Non-toxic | Non-toxic | Non-toxic | Non-toxic | Non-toxic | Non-toxic | <50% | Non-toxic | Non-toxic | Non-toxic | Activity (Acinetobacter baumannii [26]): Non-toxic; Activity (Acinetobacter baumannii [27]): Non-toxic; Activity (Acinetobacter baumannii [28]): Non-toxic; Activity (Staphylococcus aureus [41]): Non-toxic; Activity (Staphylococcus aureus [42]): Non-toxic; Activity (Acinetobacter baumannii [29]): <50%; Activity (Acinetobacter baumannii [30]): Non-toxic; Activity (Staphylococcus aureus [43]): Non-toxic; Activity (Escherichia coli [31]): Non-toxic; Activity (Escherichia coli [32]): Non-toxic; Activity (Acinetobacter baumannii [33]): Non-toxic; Activity (Staphylococcus aureus [44]): Non-toxic; Activity (Staphylococcus aureus [45]): Non-toxic; Activity (Escherichia coli [35]): Non-toxic; Activity (Staphylococcus aureus [46]): <50%; Activity (Staphylococcus aureus [47]): Non-toxic; Activity (Escherichia coli [38]): Non-toxic; Activity (Acinetobacter baumannii [39]): Non-toxic; Activity (Staphylococcus aureus [48]): Non-toxic; Activity (Acinetobacter baumannii [40]): Non-toxic
